Experimental data published in ChEMBL document CHEMBL1122366, “Potential antiatherosclerotic agents. 3. Substituted benzoic and non benzoic acid analogues of cetaben” (1983).

Columns and labels:
[1] = tested on: Rattus norvegicus; experiment: In vivo sterol lowering activity when dosed as 0.01 % of the diet; format: functional
Outline: (§1)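 Normal rats were dosed in the diet. Serum sterol and triglyceride levels were measured and expressed as the mean percent of control values. Significance versus control was reported at p < 0.05, 0.01 and 0.001.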

[2] = tested on: Rattus norvegicus; experiment: In vivo sterol lowering activity when dosed as 0.03 % of the diet; format: functional; outline: as §1
[3] = tested on: Rattus norvegicus; experiment: In vivo sterol lowering activity at dose of 0.10 % of the diet; format: functional; outline: as §1
[4] = tested on: Rattus norvegicus; experiment: In vivo triglyceride lowering activity when dosed as 0.01 % of the diet; format: functional; outline: as §1
[5] = tested on: Rattus norvegicus; experiment: In vivo triglyceride lowering activity dosed at 0.10 % of the diet.; format: functional; outline: as §1
[6] = tested on: Rattus norvegicus; experiment: In vivo triglyceride lowering activity when dosed at 0.05 % of the diet
[7] = target: T1, Sterol O-acyltransferase 1 (Rattus norvegicus) (UniProt O70536); experiment: In vitro inhibition of acyl coenzyme A:cholesterol acyltransferase; design: concentration or dose not given beside the values; details: concentration not given here
T1 sequence (whole entry): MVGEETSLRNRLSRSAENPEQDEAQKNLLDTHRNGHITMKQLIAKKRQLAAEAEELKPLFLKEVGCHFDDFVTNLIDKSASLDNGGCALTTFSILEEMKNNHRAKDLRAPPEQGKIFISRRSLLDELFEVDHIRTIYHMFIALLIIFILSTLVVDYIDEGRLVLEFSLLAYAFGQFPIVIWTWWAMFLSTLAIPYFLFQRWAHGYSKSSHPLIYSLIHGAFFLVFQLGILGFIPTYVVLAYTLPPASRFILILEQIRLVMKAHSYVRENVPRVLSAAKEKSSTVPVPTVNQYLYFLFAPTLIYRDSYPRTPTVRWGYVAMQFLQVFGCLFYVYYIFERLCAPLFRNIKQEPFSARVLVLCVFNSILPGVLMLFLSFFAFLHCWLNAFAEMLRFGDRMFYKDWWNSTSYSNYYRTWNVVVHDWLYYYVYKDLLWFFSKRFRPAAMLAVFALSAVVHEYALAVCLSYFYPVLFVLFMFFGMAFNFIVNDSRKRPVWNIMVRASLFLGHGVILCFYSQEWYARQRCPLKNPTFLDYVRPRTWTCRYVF
Outline: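 Enzyme fatty acyl-CoA:cholesterol acyltransferase (ACAT), assayed in vitro at a single drug concentration of 5.2 μg/mL. The value is the mean percent inhibition of enzyme activity.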

[8] = tested on: Rattus norvegicus; experiment: In vivo triglyceride lowering activity when dosed at 0.03 % of the diet; format: functional; outline: as §1
[9] = tested on: Rattus norvegicus; experiment: In vivo triglyceride lowering activity when dosed as 0.025 % of the diet

inhibition [7] [%] | SMILES | serum sterol level, % of control [1] [%] | serum sterol level, percent of control [2] [%] | serum sterol level, percent of control [3] [%] | serum triglyceride level, percent of control [4] [%] | serum triglyceride, percent of control [5] [%] | Diet [6] [%] | serum triglyceride level, percent of control [8] [%] | Diet [9] [%] | Diet [8] [%]
 | CCCCCCCCCCCCCCCCNc1ccc(C(=O)O)c(OC)c1 | 104 | 105 | 98 | 75 | 77 | <66 |  |  | 
16 | CCCCCCCCCCCCCCCCNc1ccc(C(=O)CCC(=O)O)cc1 | 116 | 100 | 109 |  | <66 |  | <72 | <82 | 
0 | CCCCCCCCCCCCCCCCNc1ccc(C(SCC)SCC)cc1 | 96 | 101 | 88 | 86 | 77 |  | 106 |  | 
< 48 | CCCCCCCCCCCCCCCCNC1CCC(C(=O)O)CC1 (centres undefined) | 97 | <86 | <75 | 75 | 71 |  | 79 |  | 
< 47 | CCCCCCCCCCCCCCCCNc1ccc(C(=O)COC)cc1 | 88 | 88 | 91 | 77 | <65 |  | 85 |  | 
< 37 | CCCCCCCCCCCCCCCCNc1ccc(C(=O)OCC)c(C(=O)OCC)c1 | 98 | 99 | 90 | 86 | <72 |  | 93 |  | 
63 | CCCCCCCCCCCCCCCCNc1ccc(C(=O)[O-])c(C(=O)[O-])c1.[Na+].[Na+] | 100 | 105 | 101 | 110 | <67 |  | 85 |  | 
13 | CCCCCCCCCCCCCCCCNc1ccc(C(=O)OCC(C)(C)CO)cc1 | 97 | 93 | 101 | 103 | 101 |  | 92 |  | 
1 | CCCCCCCCCCCCCCCCNc1ccc(C(=O)O)cc1C | 94 | 92 | <91 | 75 | 101 |  | 96 |  | 
70 | CCCCCCCCCCCCCCCCNc1csc(C(=O)O)c1 | 98 | 101 | 98 | 112 | 79 |  | 103 |  | 
< 38 | CCCCCCCCCCCCCCN(CC)c1ccc(C(=O)O)cc1 | 93 | 98 | 88 | 90 | 80 |  | 92 |  | 
1 | CCCCCCCCCCCCCCCCNc1ccc(C(=O)SCCO)cc1 | <87 | <86 | <84 | 70 | <59 |  | 74 |  | 
0 | CCCCCCCCCCCCCCCCNc1ccc(C(=O)Oc2ccc(Cl)cc2)cc1 | 94 | <86 | 91 | 91 | 83 |  | 85 |  | 
< 45 | CCCCCCCCCCCCCCCCNc1ccc(C(=O)O)cn1 | 102 | <84 | 90 | 121 | 94 |  | 88 |  | 
0 | CCCCCCCCCCCCCCCCNc1ccc(C(=O)C(C)(C)C(=O)OCC)cc1 | 94 | 103 | 90 | 101 | 101 |  | <65 |  | 
< 61 | CCCCCCCCCCCCCCCCNc1ccc(C(=O)N2CCCCCC2)cc1 | 110 | 105 | 106 | 72 | 68 |  | 90 |  | 
9 | CCCCCCCCCCCCCCCCNc1ccc(C(=O)NO)cc1 | 106 | 106 | 104 | 70 | 82 |  | 76 |  | 
< 64 | CCCCCCCCCCCCCCCCNc1ccc(C(=O)NCC(=O)O)cc1 | <77 | 87 | <77 | 76 | <48 |  | <70 |  | 
14 | CCCCCCCCCCCCCCCCNc1ccc(C(C)=O)cc1 | 129 | 119 | 98 | 84 | 78 |  | 88 |  | 
21 | CCCCCCCCCCCCCCCCNc1ccc(C(=O)C(C)C(=O)OCC)cc1 (centres undefined) | 100 | 87 | <73 | 87 | <66 |  | 88 |  | 
0 | CCCCCCCCCCCCCCCCNc1ccc(C(=O)OC2COC(c3ccccc3)OC2)cc1 (centres undefined) | 95 | 91 | 99 | 103 | 78 |  |  |  | 68
12 | CCCCCCCCCCCCCCCCN(C=O)c1ccc(C(=O)O)cc1 | <89 | 96 | 105 | 77 | 78 |  | 100 |  | 
12 | CCCCCCCCCCCCCCCCNc1ccc(C(=O)Nc2ccc(C(=O)O)cc2)cc1 | 95 | <87 | 100 | 85 | 103 |  | 121 |  | 
57 | CCCCCCCCCCCCCCCCNc1ccc(C(=O)O)c(F)c1 | 93 | <77 | <75 | 77 | <40 |  | 79 |  | 
< 22 | CCCCCCCCCCCCCCCCNc1ccc(SCC(=O)O)cc1 | 92 | 97 | 93 | 72 | 100 |  | 110 |  | 
